From PubChem
A selection: hits, their analogues and other compounds. The true share with any hit is near 1.2%.
CAL PDZ FP-1 = untagged CAL PDZ binding inhibitors, primary screen, biochemical, fluorescence polarization, HTS; Golgi-associated PDZ and coiled-coil motif-containing protein (Homo sapiens), Q9HD26; purified CAL PDZ, TMR-peptide fluorescence polarization, 1 h; inhibition, % at 24.9 µM; 300,000 tested, 0.92% active; AID 602252, 2012;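 active means mean inhibition of at least 30% with at least half of replicates also reaching 30%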;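 further: 0% = DMSO neutral control and 100% = excess unlabeled competitor peptide PRC23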
ARNT-TACC3 inh = disruptors of ARNT/TACC3 protein interaction, primary screen, biochemical, AlphaScreen, single concentration; Transforming acidic coiled-coil-containing protein 3 (Homo sapiens), Q9Y6A5; AlphaScreen His-ARNT PAS-B/GST-TACC3 binding, luminescence; TACC3 fragment carries E629A point mutation; inhibition, % at 9.99 µM; 390,000 tested, 0.66% active; AID 623870, 2012;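 active means mean inhibition of replicates at least 50% and at least half of replicates each reaching 50%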;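 further: 0% = complete ARNT plus TACC3 wells and 100% = ARNT alone without TACC3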
CAL PDZ FP-2 = CAL PDZ peptide-binding inhibitors, primary screen, biochemical, fluorescence polarization, Cer-tagged CAL PDZ, HTS | inhibition, % at 20 µM | purified CAL PDZ, TMR-peptide fluorescence polarization, 1 h | 330,000 tested, 0.02% active | AID 504414, 2011;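 active means highest replicate inhibition of at least 40%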;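 further: plate controls were DMSO neutral control wells for no effect and unlabeled competitor peptide control wells for full effect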
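Material: tagged CAL PDZ protein CerCALP, purified; buffer or medium: sodium phosphate/NaCl buffer pH 7.4 with TCEP, IgG, Thesit; also added: fluorescent TMR peptide probe; schedule: 1 h incubation at room temperature before polarization reading; technique: fluorescence polarization from S- and P-plane intensities, G-factor corrected; control set: unlabelled peptide and DMSO controls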
ARNT Alpha ctr = AlphaScreen signal interference compounds, dose response, artefact control for ARNT-TACC3 interaction inhibitor project, biochemical, luminescence, cherry-pick; AC50, µM (top dose mostly 68 µM), for inactives: at the highest dose activity change, negative = signal decrease; 1,200 tested, 50% active; AID 651705, 2012; shares compounds with ARNT-TACC3 inh; His-ARNT PASB-GST AlphaScreen artifact counter-screen;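 active means every separate test run was called active for a drop in luminescence, with AC50 within twice the top valid dose, actives reach about 71 µM in these data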
* = called active by the depositor; / = no result given.

SMILES	CAL PDZ FP-1	ARNT-TACC3 inh	CAL PDZ FP-2	others
CCOc1ccc(Cc2c(O)[nH]c(=O)[nH]c2=O)cc1	0.3	4.1	-0.3
O=C(Cc1ccccc1)N1CCCCN2[C@H](CO)[C@@H](c3ccc(-c4ccccc4)cc3)[C@H]2C1	/	3.7	/
COCC#Cc1ccc([C@H]2[C@H](CO)N3CCCCN(C(=O)Cc4ccccn4)C[C@@H]23)cc1	/	14.0	/
Cc1ccccc1S(=O)(=O)N1[C@@H]2Cn3c(ccc(-c4cccnc4)c3=O)[C@H]1[C@@H](C(=O)O)[C@@H]2CO	/	6.5	/
COc1ccc2nc(/N=C/c3c(O)n(-c4cccc(Cl)c4)c(=O)[nH]c3=O)sc2c1	-4.2	79.4*	/
O=C(Cc1ccncc1)N1CCCCN2[C@@H](CO)[C@H](c3ccc(C#Cc4ccccc4F)cc3)[C@@H]2C1	/	-1.3	/
Cc1cccc(NC(=O)C(C)N2CC=C(c3ccccc3)CC2)c1 (stereo not given)	-4.1	62.2*	-2.5	ARNT Alpha ctr=-27.0%
O=C(Cc1ccccn1)N1CCCCN2[C@H](CO)[C@H](c3ccc(-c4ccccc4F)cc3)[C@H]2C1	/	2.9	/
Cc1ccc2c(c1)NP(=S)(Oc1ccccc1)N2 (stereo not given)	-2.8	0.7	-0.1
O=C(Cc1ccncc1)N1CCCCN2[C@H](C1)[C@@H](c1ccc(C#Cc3ccccc3F)cc1)[C@@H]2CO	/	-4.1	/
COc1ccc(CN2CCCC(C(=O)c3cccc(Cl)c3)C2)cc1 (stereo not given)	1.5	3.9	-0.6
COC(=O)[C@H]1[C@H](CO)[C@H]2Cn3c(ccc(-c4cccc(F)c4)c3=O)[C@@H]1N2Cc1ccncc1	/	-2.3	/
CC(=O)O[C@H]1CC[C@@]2(C)C(=CC[C@@H]3[C@@H]2CC[C@]2(C)C(=O)CC[C@@H]32)C1	1.0	-4.8	-0.9
COc1cc2c(c(OC)c1OC)-c1ccc(O)c(=O)cc1[C@@H](NC(C)=O)CC2	0.8	68.9*	-0.2	ARNT Alpha ctr=-22.3%
CCOC(=O)c1cc2c(cn1)[C@H](CCO)NC2	-3.5	58.6*	0.0	ARNT Alpha ctr=-15.4%
CCCCCC(=O)N[C@@H](c1ccccc1)[C@@H](O)C(=O)O[C@H]1C[C@@]2(O)[C@@H](OC(=O)c3ccccc3)C3[C@](C)(C(=O)[C@H](O)C(=C1C)C2(C)C)[C@@H](OC1OCC(O)C(O)C1O)C[C@H]1OC[C@@]31OC(C)=O (stereo not given in full)	4.3	56.8*	-0.7
COC(=O)[C@@H]1[C@@H](CO)[C@@H]2Cn3c(ccc(-c4ccccc4F)c3=O)[C@H]1N2Cc1cccnc1	/	-5.0	/
COc1ccc(C#Cc2ccc([C@H]3[C@@H](CO)N4CCCCN(C(=O)Cc5ccccc5)C[C@@H]34)cc2)cc1	/	-1.2	/
CC(=O)O[C@@]12CO[C@@H]1C[C@H](OC1OCC(O)C(O)C1O)[C@@]1(C)C(=O)[C@H](O)C3=C(C)[C@@H](OC(=O)[C@H](O)[C@@H](NC(=O)c4ccccc4)c4ccccc4)C[C@@](O)([C@@H](OC(=O)c4ccccc4)C12)C3(C)C (stereo not given in full)	-0.5	4.2	0.3
CN(C)[C@@H]1C(=O)C(C(N)=O)=C(O)[C@@]2(O)C(=O)C3=C(O)c4c(O)cccc4[C@@](C)(O)C3[C@H](O)C12 (stereo not given in full)	-5.4	44.6*	1.1	ARNT Alpha ctr=-1.2%
CCN1CCN(c2ccc(N)cc2C)CC1	0.5	47.5*	1.9
N#Cc1cccc(-c2ccc([C@H]3[C@@H](CO)N4CCCCN(C(=O)Cc5ccncc5)C[C@@H]34)cc2)c1	/	13.5	/
CC(C)Oc1cccc(C(=O)C2CCCN(Cc3ccon3)C2)c1 (stereo not given)	65.1*	2.9	-0.7
O=c1[nH]c(O)c(Cc2ccc3c(c2)OCO3)c(=O)[nH]1	-1.1	23.2*	-3.1	ARNT Alpha ctr=7.2%
N#Cc1ccc(-c2ccc([C@H]3[C@@H](CO)N4CCCCN(C(=O)Cc5ccccc5)C[C@H]34)cc2)cc1	/	5.1	/
O=C(Cc1ccccn1)N1CCCCN2[C@@H](CO)[C@H](c3ccc(-c4ccccc4F)cc3)[C@@H]2C1	/	5.9	/
O=c1[nH]c(=O)n(-c2cccc(Cl)c2)c(O)c1/C=N/c1ccccn1	/	3.6	0.6
